How the values were obtained:
[1] = target: T1, Cytosolic purine 5'-nucleotidase (Homo sapiens, UniProt P49902); assay: Inhibition of recombinant N-terminal truncated human cytosolic 5'-nucleotidase-2 assessed as inhibition of inosine 5'-monophosphate hydrolysis at 1 mM by rapid green malachite assay
How it was run: (§1)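 Purified recombinant N-terminally truncated cN-II expressed in E. coli, with IMP as substrate. Released phosphate was read by green malachite colorimetry. Inhibitor was tested at a single level, 0.2 mM or 1 mM. Compounds that are not water-soluble were added in DMSO, not exceeding 2% final.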

RL [2] = assay: Antiproliferative activity against human RL cells after 72 hrs by MTT assay in presence of fludarabine; format: functional, cell-based
[3] = target: T1, Cytosolic purine 5'-nucleotidase; assay: Inhibition of recombinant N-terminal truncated human cytosolic 5'-nucleotidase-2 assessed as inhibition of inosine 5'-monophosphate hydrolysis by steady state kinetics with HPLC quantification
[4] = target: T1, Cytosolic purine 5'-nucleotidase; assay: Inhibition of recombinant N-terminal truncated human cytosolic 5'-nucleotidase-2 assessed as inhibition of inosine 5'-monophosphate hydrolysis at 0.2 mM by rapid green malachite assay; how it was run: as §1
RL [5] = assay: Antiproliferative activity against human RL cells after 72 hrs by MTT assay; format: functional, cell-based
How it was run: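 MTT assay on RL human follicular lymphoma cells treated with a range of compound concentrations for 72 h. IC50 calculated with CompuSyn and given as the mean ± SEM of at least three independent experiments.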

RL [6] = assay: Antiproliferative activity against human RL cells after 72 hrs by MTT assay in presence of cladribine; format: functional, cell-based
RL [7] = assay: Antiproliferative activity against human RL cells after 72 hrs by MTT assay in presence of clofarabine; format: functional, cell-based

T1 sequence (P49902 whole entry, the tested form may be a part): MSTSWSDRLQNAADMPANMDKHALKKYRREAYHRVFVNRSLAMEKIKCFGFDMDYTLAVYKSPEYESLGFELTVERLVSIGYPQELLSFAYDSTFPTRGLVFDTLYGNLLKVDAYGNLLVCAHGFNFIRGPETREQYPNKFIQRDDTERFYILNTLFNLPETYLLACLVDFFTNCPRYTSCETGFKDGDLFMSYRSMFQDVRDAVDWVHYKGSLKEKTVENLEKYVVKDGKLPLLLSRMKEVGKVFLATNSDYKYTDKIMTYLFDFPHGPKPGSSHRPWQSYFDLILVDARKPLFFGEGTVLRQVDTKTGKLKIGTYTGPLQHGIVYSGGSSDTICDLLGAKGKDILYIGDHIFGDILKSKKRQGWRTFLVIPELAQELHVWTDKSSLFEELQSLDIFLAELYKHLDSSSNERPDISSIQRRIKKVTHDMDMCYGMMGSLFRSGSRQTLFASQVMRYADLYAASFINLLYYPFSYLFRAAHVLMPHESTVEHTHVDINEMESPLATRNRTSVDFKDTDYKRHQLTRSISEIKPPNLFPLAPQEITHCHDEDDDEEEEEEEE

Row | Compound | inhibition [1] [%] | also measured
1 | Nc1ccccc1-c1ccccc1 | 36 | 
2 | Oc1ccc2ccc(O)cc2c1 | 40 | 
3 | c1ccc(CNc2ncnc3[nH]cnc23)cc1 | 20 | 
4 | O=C(Nc1ncnc2nc[nH]c12)c1ccccc1 | 28 | 
5 | OCc1nc2ccccc2[nH]1 | 11 | 
6 | Oc1ccccc1-c1ccccc1 | 19 | 
7 | c1ccc(-c2c[nH]cn2)cc1 | 36 | 
8 | Nc1nc(Cl)c2nc[nH]c2n1 | 23 | 
9 | Nc1ccc(-c2ccc(N)c(O)c2)cc1O | 23 | 
10 | Oc1ccc(-c2ccc(O)cc2)cc1 | 8 | 
11 | Nc1cccc2cnccc12 | 30 | 
12 | O=C1c2ccc(S(=O)(=O)O)cc2C(=O)c2ccc(S(=O)(=O)O)cc21 |  | CI95 (RL [2]): 4.2; Ki [3]: 2000 µM; inhibition [4]: 20%; IC50 (RL [5]): 1040 µM; CI95 (RL [6]): 0.4; CI95 (RL [7]): 0.24
13 | c1ccc(N2CCNCC2)nc1 | 0.5 | 
14 | OC(c1ccccc1)c1ccccc1 | 2 | 
15 | Nc1[nH]cnc2ncnc1-2 | 19 | 

Reference: ChEMBL document CHEMBL3745667, “Identification of Noncompetitive Inhibitors of Cytosolic 5'-Nucleotidase II Using a Fragment-Based Approach” (J Med Chem, 2015)
